Format in all cases: functional, cell-based
One assay has as its system KB. Description: Cytotoxicity against human KB cells. The procedure, abridged:
(§1)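 Colorimetric cytotoxicity assay following Skehan and co-workers' method. The cells were human KB (epidermoid carcinoma of the mouth), BC1 (breast cancer) and NCI-H187 (small cell lung cancer). Ellipticine and doxorubicin were the reference compounds.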

Assay [1] is described as follows: (§2) Cytotoxicity against human BC1 cells. In outline:
as §1

In a further assay the test system is NCI-H187. Description: Cytotoxicity against human NCI-H187 cells. In outline:
as §1

Another assay relates to BC1. Described as §2. In outline: as §1

This note sets out measurements from ChEMBL document CHEMBL1145417, “Cytotoxic clerodane diterpenoids from fruits of Casearia grewiifolia” (J Nat Prod, 2007).

Values after ≈ are worked out from the molar mass of the structure shown. Active and inactive are the calls of the source. The rule behind the calls is not given here.

One may read the IC50 as the concentration needed to halve the response being measured. Higher therefore signals a need for much substance. As to `C=C/C(C)=C\C[C@]1(C)[C@H](C)CC[C@@]23C(=C[C@H](OC(=O)CCC)C[C@@H]12)[C@@H](OC(C)=O)O[C@H]3OC(C)=O` (relative stereo) [CASEARGREWINS E], the figures for the IC50 (in the assay on KB; in assay [1]; in the assay on NCI-H187) were 0.66 µg/mL (≈ 1.35 µM), 0.91 µg/mL (≈ 1.86 µM) and 0.15 µg/mL (≈ 0.307 µM), respectively.

Consider `C=C/C(C)=C\C[C@]1(C)[C@H](C)C[C@H](O)[C@@]23C(=C[C@H](OC(=O)CCC)C[C@@H]12)[C@@H](OC(C)=O)O[C@H]3OC(C)=O` (relative stereo) [CASEARGREWINS F], for which the result with KB was inactive. Besides, the IC50 was determined as 0.2 µg/mL (≈ 0.396 µM) in assay [1] and 4.72 µg/mL (≈ 9.35 µM) with NCI-H187.

Take `C=C/C(C)=C\C[C@]1(C)[C@H](C)C[C@H](O)[C@@]23C(=C[C@H](OC(=O)CCC)C[C@@H]12)[C@@H](OC)O[C@H]3OC(C)=O` (relative stereo) [CASEARGREWINS G]: the 50% inhibitory concentration (IC50) came out at 0.67 µg/mL (≈ 1.41 µM) in the assay with KB, 3.97 µg/mL (≈ 8.33 µM) in assay [1] and 5.57 µg/mL (≈ 11.7 µM) in the assay with NCI-H187.

In the case of `C=C/C(C)=C\C[C@]1(C)[C@H](C)CC[C@@]23C(=C[C@H](OC(=O)CCCCC)C[C@@H]12)[C@@H](OC(C)=O)O[C@H]3OC(C)=O` (relative stereo) [CASEARGREWINS H], the IC50 with KB was found to be 0.88 µg/mL (≈ 1.7 µM); in assay [1], 0.21 µg/mL (≈ 0.406 µM); with NCI-H187 it was 0.54 µg/mL (≈ 1.05 µM).

`C=C/C(C)=C\C[C@]1(C)[C@H](C)C[C@H](O)[C@@]23C(=C[C@H](OC(=O)CCCCC)C[C@@H]12)[C@@H](OC(C)=O)O[C@H]3OC(C)=O` (relative stereo) [CASEARGREWINS I]: the IC50 in the assay on KB is 3.04 µg/mL (≈ 5.71 µM); in assay [1], 0.36 µg/mL (≈ 0.676 µM); in the assay on NCI-H187 it was 0.33 µg/mL (≈ 0.62 µM).

Turning to `C=C/C(C)=C\C[C@]1(C)[C@H](C)C[C@H](O)[C@@]23C(=C[C@H](OC(=O)CCCCC)C[C@@H]12)[C@@H](OC)O[C@H]3OC(C)=O` (relative stereo) [CASEARGREWINS J], the outcome in the assay on KB was inactive. The IC50 in assay [1] was 0.99 µg/mL (≈ 1.96 µM); with NCI-H187 it was 1.22 µg/mL (≈ 2.42 µM).

`C=C/C(C)=C\C[C@]1(C)[C@H](C)[C@@H](O)[C@H](O)[C@@]23C(=C[C@H](OC(=O)CCCCC)C[C@@H]12)[C@@H](OC)O[C@H]3OC(C)=O` (relative stereo) [CASEARGREWINS K]: the result in the assay on KB was inactive. In addition, the IC50 in assay [1] is 3.4 µg/mL (≈ 6.53 µM); in the assay on NCI-H187, 5.11 µg/mL (≈ 9.81 µM).

For the compound `C=C/C(C)=C\C[C@]1(C)[C@H](C)C[C@H](O)[C@@]23C(=C[C@H](OC(=O)CC(C)C)C[C@@H]12)[C@@H](OC(C)=O)O[C@H]3OC(C)=O` (relative stereo) [CASEARGREWINS L], the IC50 is 6 µg/mL (≈ 11.6 µM) in the assay on KB and 0.32 µg/mL (≈ 0.617 µM) in the assay with NCI-H187. The outcome in the assay with BC1 was inactive.

On to `COc1cccc2c1C(=O)c1c(O)c3c(c(O)c1C2=O)C[C@@](O)(C(=O)CO)C[C@@H]3O[C@H]1C[C@H](N)[C@H](O)[C@H](C)O1` [DOXORUBICIN], for which the IC50 was 0.23 µg/mL (≈ 0.423 µM) in the assay with KB, 0.13 µg/mL (≈ 0.239 µM) in assay [1] and 0.048 µg/mL (≈ 0.0883 µM) in the assay on NCI-H187.

Regarding `Cc1c2ccncc2c(C)c2c1[nH]c1ccccc12` [ELLIPTECINE], the figures for the IC50 (with KB; in assay [1]) were 0.67 µg/mL (≈ 2.72 µM) and 0.13 µg/mL (≈ 0.528 µM), respectively.

Turning to `C=C/C(C)=C\C[C@]1(C)[C@H](C)[C@@H](O)[C@H](O)[C@@]23C(=C[C@H](OC(=O)CC(C)C)C[C@@H]12)[C@@H](OC(C)=O)O[C@H]3OC(C)=O` [ESCULENTIN B], in the assay on KB, the outcome was inactive. The IC50 is 0.17 µg/mL (≈ 0.318 µM) in assay [1] and 0.68 µg/mL (≈ 1.27 µM) in the assay with NCI-H187.
